Experimental data reported in ChEMBL document CHEMBL4622853, “Design and synthesis of novel pyrrolo[2,3-b]pyridine derivatives targeting V600EBRAF” (Bioorg Med Chem, 2020).

Legend:
[1] = biological target: T1, Serine/threonine-protein kinase B-raf (Homo sapiens, UniProt P15056); assay: Inhibition of human wild type BRAF at 10 uM by ELISA
In short: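 Wild-type BRAF kinase inhibition run in the same manner as the V600E-B-RAF ELISA, reported as percent inhibition at 10 µM.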

[2] = test system: Serine/threonine-protein kinase B-raf (Homo sapiens), P15056 [V600E]; assay: Inhibition of human BRAF V600E mutant at 10 uM by ELISA
Sequence of Serine/threonine-protein kinase B-raf (Homo sapiens), P15056 [V600E] (P15056 whole entry V600E): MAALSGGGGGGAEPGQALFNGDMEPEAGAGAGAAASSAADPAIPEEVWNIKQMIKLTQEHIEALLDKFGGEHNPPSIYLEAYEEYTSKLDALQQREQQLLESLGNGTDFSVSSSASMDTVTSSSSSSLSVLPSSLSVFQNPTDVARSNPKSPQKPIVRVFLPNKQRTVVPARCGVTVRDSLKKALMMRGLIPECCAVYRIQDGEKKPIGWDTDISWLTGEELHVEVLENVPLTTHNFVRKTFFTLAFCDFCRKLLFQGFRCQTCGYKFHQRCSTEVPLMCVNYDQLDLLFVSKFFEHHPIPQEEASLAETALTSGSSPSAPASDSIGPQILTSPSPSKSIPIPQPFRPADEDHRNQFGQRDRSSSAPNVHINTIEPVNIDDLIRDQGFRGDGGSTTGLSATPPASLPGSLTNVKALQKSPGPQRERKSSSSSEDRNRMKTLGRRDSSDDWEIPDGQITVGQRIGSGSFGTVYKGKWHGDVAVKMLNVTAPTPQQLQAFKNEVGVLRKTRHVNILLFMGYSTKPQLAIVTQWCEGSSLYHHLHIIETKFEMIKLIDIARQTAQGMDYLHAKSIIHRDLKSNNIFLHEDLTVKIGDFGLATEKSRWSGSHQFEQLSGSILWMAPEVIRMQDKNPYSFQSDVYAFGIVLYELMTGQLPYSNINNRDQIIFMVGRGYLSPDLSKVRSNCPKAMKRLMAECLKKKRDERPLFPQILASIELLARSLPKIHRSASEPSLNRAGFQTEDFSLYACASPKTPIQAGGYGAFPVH

[3] = biological target: Serine/threonine-protein kinase B-raf (Homo sapiens, UniProt P15056, V600E); assay: Inhibition of human BRAF V600E mutant by ELISA
Sequence of Serine/threonine-protein kinase B-raf (Homo sapiens, UniProt P15056, V600E) (P15056 2-766 V600E limits assumed): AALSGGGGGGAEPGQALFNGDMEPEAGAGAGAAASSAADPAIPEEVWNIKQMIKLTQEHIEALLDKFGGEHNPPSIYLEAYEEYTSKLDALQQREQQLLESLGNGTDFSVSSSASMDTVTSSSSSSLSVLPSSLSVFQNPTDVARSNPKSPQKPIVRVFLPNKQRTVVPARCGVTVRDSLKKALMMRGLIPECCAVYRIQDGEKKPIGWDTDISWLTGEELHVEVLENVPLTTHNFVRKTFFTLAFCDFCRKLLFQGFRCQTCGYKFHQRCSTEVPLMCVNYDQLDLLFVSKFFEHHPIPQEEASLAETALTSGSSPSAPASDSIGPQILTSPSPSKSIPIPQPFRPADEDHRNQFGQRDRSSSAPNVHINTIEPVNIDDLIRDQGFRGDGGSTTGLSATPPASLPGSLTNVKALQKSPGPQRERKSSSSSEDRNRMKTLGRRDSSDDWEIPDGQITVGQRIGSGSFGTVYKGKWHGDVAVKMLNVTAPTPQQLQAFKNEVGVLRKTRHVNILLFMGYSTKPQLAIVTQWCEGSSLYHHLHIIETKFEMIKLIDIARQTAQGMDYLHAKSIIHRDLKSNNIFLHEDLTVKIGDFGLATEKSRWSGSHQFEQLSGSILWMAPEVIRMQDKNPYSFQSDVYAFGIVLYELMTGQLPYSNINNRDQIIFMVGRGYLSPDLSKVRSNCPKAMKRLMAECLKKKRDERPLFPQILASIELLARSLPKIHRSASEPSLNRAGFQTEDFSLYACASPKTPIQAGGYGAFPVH

[4] = biological target: T1, Serine/threonine-protein kinase B-raf; assay: Inhibition of BRAF (unknown origin)
A498 = assay: Cytotoxicity against human A498 cells assessed as reduction in cell viability after 48 hrs by SRB assay; format: functional, cell-based; conditions: A498, 48 h
In short: (§1)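 Cell lines from the NCI sixty human cancer cell line panel. IC50 taken as the concentration that reduces cellular growth to 50% of untreated cells.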

HL-60(TB) = assay: Cytotoxicity against human HL-60(TB) cells assessed as reduction in cell viability after 48 hrs by SRB assay; format: functional, cell-based; conditions: HL-60, 48 h
In short: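 Tested within the NCI sixty human cancer cell line panel. IC50 is the concentration that reduces cellular growth to 50% of untreated cells after treatment.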

M14 [5] = assay: Cytotoxicity against human M14 cells assessed as reduction in cell viability after 48 hrs by SRB assay; format: functional, cell-based; conditions: M14, 48 h; in short: as §1
MDA-MB-231 = assay: Cytotoxicity against human MDA-MB-231 cells assessed as reduction in cell viability after 48 hrs by SRB assay; format: functional, cell-based; conditions: MDA-MB-231, 48 h; in short: as §1
IGROV-1 [6] = assay: Cytotoxicity against human IGROV1 cells assessed as reduction in cell viability at 10 uM after 48 hrs by SRB assay relative to control; format: functional; conditions: IGROV-1, 48 h
K562 [7] = assay: Cytotoxicity against human K562 cells assessed as reduction in cell viability at 10 uM after 48 hrs by SRB assay relative to control; format: functional; conditions: K562, 48 h
NCI-H460 = assay: Cytotoxicity against human NCI-H460 cells assessed as reduction in cell viability after 48 hrs by SRB assay; format: functional, cell-based; conditions: NCI-H460, 48 h; in short: as §1
ACHN [8] = assay: Cytotoxicity against human ACHN cells assessed as reduction in cell viability at 10 uM after 48 hrs by SRB assay relative to control; format: functional
K562 [9] = assay: Cytotoxicity against human K562 cells assessed as reduction in cell viability after 48 hrs by SRB assay; format: functional, cell-based; conditions: K562, 48 h; in short: as §1
Hs-578T = assay: Cytotoxicity against human Hs 578T cells assessed as reduction in cell viability after 48 hrs by SRB assay; format: functional, cell-based; in short: as §1
SK-OV-3 [10] = assay: Cytotoxicity against human SKOV3 cells assessed as reduction in cell viability after 48 hrs by SRB assay; format: functional, cell-based; conditions: SK-OV-3, 48 h; in short: as §1
CAKI-1 [11] = assay: Cytotoxicity against human Caki1 cells assessed as reduction in cell viability after 48 hrs by SRB assay; format: functional, cell-based; conditions: CAKI-1, 48 h; in short: as §1
ACHN [12] = assay: Cytotoxicity against human ACHN cells assessed as reduction in cell viability after 48 hrs by SRB assay; format: functional, cell-based; in short: as §1
DU-145 = assay: Cytotoxicity against human DU145 cells assessed as reduction in cell viability after 48 hrs by SRB assay; format: functional, cell-based; conditions: DU-145, 48 h; in short: as §1
M14 [13] = assay: Cytotoxicity against human M14 cells assessed as reduction in cell viability at 10 uM after 48 hrs by SRB assay relative to control; format: functional; conditions: M14, 48 h
IGROV-1 [14] = assay: Cytotoxicity against human IGROV1 cells assessed as reduction in cell viability after 48 hrs by SRB assay; format: functional, cell-based; conditions: IGROV-1, 48 h; in short: as §1
CAKI-1 [15] = assay: Cytotoxicity against human Caki1 cells assessed as reduction in cell viability at 10 uM after 48 hrs by SRB assay relative to control; format: functional; conditions: CAKI-1, 48 h
LOX IMVI = assay: Cytotoxicity against human LOXIMVI cells assessed as reduction in cell viability after 48 hrs by SRB assay; format: functional, cell-based; in short: as §1
NCI-H522 = assay: Cytotoxicity against human NCI-H522 cells assessed as reduction in cell viability after 48 hrs by SRB assay; format: functional, cell-based; conditions: NCI-H522, 48 h; in short: as §1
SK-MEL-2 [16] = assay: Cytotoxicity against human SK-MEL-2 cells assessed as reduction in cell viability after 48 hrs by SRB assay; format: functional, cell-based; conditions: SK-MEL-2, 48 h; in short: as §1
HCT-116 = assay: Cytotoxicity against human HCT116 cells assessed as reduction in cell viability after 48 hrs by SRB assay; format: functional, cell-based; conditions: HCT-116, 48 h; in short: as §1
SK-OV-3 [17] = assay: Cytotoxicity against human SKOV3 cells assessed as reduction in cell viability at 10 uM after 48 hrs by SRB assay relative to control; format: functional; conditions: SK-OV-3, 48 h
Malme-3M = assay: Cytotoxicity against human MALME-3M cells assessed as reduction in cell viability after 48 hrs by SRB assay; format: functional, cell-based; in short: as §1
SK-MEL-2 [18] = assay: Cytotoxicity against human SK-MEL-2 cells assessed as reduction in cell viability at 10 uM after 48 hrs by SRB assay relative to control; format: functional; conditions: SK-MEL-2, 48 h

T1 sequence (P15056 whole entry): as the sequence (P15056 whole entry V600E) above, with E600V counted along it

O=S(=O)(NCCCNc1nccc(-n2ccc3cccnc32)n1)c1cccc(C(F)(F)F)c1
inhibition [1]: 86.3%
inhibition [2]: 96.1%
IC50 [3]: 1.1 µM

Cc1ccc(S(=O)(=O)NCCCNc2nccc(-n3ccc4cccnc43)n2)cc1
inhibition [1]: 83.3%
inhibition [2]: 93%
IC50 [3]: 1 µM

O=S(=O)(NCCNc1nccc(-n2ccc3cccnc32)n1)c1cccc(C(F)(F)F)c1
inhibition [1]: 10.2%
inhibition [2]: 18.1%

O=C(NCCNc1nccc(-n2ccc3cccnc32)n1)c1ccccc1
inhibition [1]: 86.3%
inhibition [2]: 86.3%

O=S(=O)(NCCNc1nccc(-n2ccc3cccnc32)n1)c1cccc(Br)c1
inhibition [1]: 55.2%
inhibition [2]: 65.3%

O=C(Nc1ccccc1)Nc1ccc(F)c(C(=O)c2c[nH]c3ncccc23)c1F
inhibition [1]: 86.5%
inhibition [2]: 94.5%

O=S(=O)(NCCNc1nccc(-n2ccc3cccnc32)n1)c1ccc(Br)cc1
inhibition [1]: 44.6%
inhibition [2]: 65.9%

O=S(=O)(NCCCNc1nccc(-n2ccc3cccnc32)n1)c1ccc(F)cc1
inhibition [1]: 79.7%
inhibition [2]: 95.2%
IC50 [3]: 0.88 µM

O=S(=O)(NCCCNc1nccc(-n2ccc3cccnc32)n1)c1ccc(Cl)cc1
inhibition [1]: 66.5%
inhibition [2]: 96.8%

O=C(NCCCNc1nccc(-n2ccc3cccnc32)n1)c1ccc(C(F)(F)F)cc1
inhibition [1]: 9.45%
inhibition [2]: 15.3%

Cc1ccc(NC(=O)Nc2ccc(F)c(C(=O)c3c[nH]c4ncccc34)c2F)cc1
inhibition [1]: 77.6%
inhibition [2]: 98.4%
IC50 [3]: 0.085 µM

CCCS(=O)(=O)Nc1ccc(F)c(-n2cc(-c3cncnc3)c3nc(N(C)C4CCN(CC)CC4)ccc32)c1F [XP-102]
IC50 [4]: 0.0004 µM

O=C(NCCCNc1nccc(-n2ccc3cccnc32)n1)c1ccc(F)cc1
inhibition [1]: 58.7%
inhibition [2]: 67.5%

O=C(Nc1cccc(F)c1)Nc1ccc(F)c(C(=O)c2c[nH]c3ncccc23)c1F
inhibition [1]: 51.2%
inhibition [2]: 49%

O=C(Nc1ccc(Br)cc1)Nc1ccc(F)c(C(=O)c2c[nH]c3ncc(Br)cc23)c1F
IC50 (A498): 11.2 µM
IC50 (HL-60(TB)): 10.9 µM
IC50 (M14 [5]): 7.92 µM
IC50 (MDA-MB-231): 12.2 µM
inhibition at 10 µM (IGROV-1 [6]): 75%
inhibition at 10 µM (K562 [7]): 65%
IC50 (NCI-H460): 10.5 µM
inhibition [1]: 72.5%
inhibition at 10 µM (ACHN [8]): 70%
IC50 (K562 [9]): 7.21 µM
IC50 (Hs-578T): 9.36 µM
IC50 (SK-OV-3 [10]): 4.52 µM
IC50 (CAKI-1 [11]): 3.04 µM
IC50 (ACHN [12]): 7.62 µM
IC50 (DU-145): 9.62 µM
inhibition at 10 µM (M14 [13]): 65%
IC50 (IGROV-1 [14]): 5.06 µM
inhibition [2]: 92.3%
inhibition at 10 µM (CAKI-1 [15]): 90%
IC50 (LOX IMVI): 26.5 µM
IC50 (NCI-H522): 9.01 µM
IC50 (SK-MEL-2 [16]): 6.02 µM
IC50 (HCT-116): 8.71 µM
inhibition at 10 µM (SK-OV-3 [17]): 87%
IC50 [3]: 0.08 µM
IC50 (Malme-3M): 9.26 µM
inhibition at 10 µM (SK-MEL-2 [18]): 85%

O=C(NCCCNc1nccc(-n2ccc3cccnc32)n1)c1ccc(Cl)cc1
inhibition [1]: 72.1%
inhibition [2]: 80.7%

Cc1ccc(S(=O)(=O)NCCNc2nccc(-n3ccc4cccnc43)n2)cc1
inhibition [1]: 26.3%
inhibition [2]: 41.1%

O=C(NCCNc1nccc(-n2ccc3cccnc32)n1)c1c(F)cccc1F
inhibition [1]: 0.1%
inhibition [2]: -1.9%

O=S(=O)(NCCCNc1nccc(-n2ccc3cccnc32)n1)c1cccc(Br)c1
inhibition [1]: 89.4%
inhibition [2]: 96.7%
IC50 [3]: 0.5 µM

O=S(=O)(NCCCNc1nccc(-n2ccc3cccnc32)n1)c1ccc(Br)cc1
inhibition [1]: 75.2%
inhibition [2]: 97.7%
IC50 [3]: 0.35 µM

O=C(NCCCNc1nccc(-n2ccc3cccnc32)n1)c1ccccc1
inhibition [1]: 60.9%
inhibition [2]: 69.4%

O=C(NCCNc1nccc(-n2ccc3cccnc32)n1)c1ccc(Cl)cc1
inhibition [1]: -1.1%
inhibition [2]: 0.16%

COc1ccc(NC(=O)Nc2ccc(F)c(C(=O)c3c[nH]c4ncccc34)c2F)cc1
inhibition [1]: 69.6%
inhibition [2]: 81.3%

O=C(NCCCNc1nccc(-n2ccc3cccnc32)n1)C1CCCCC1
inhibition [1]: 41.2%
inhibition [2]: 49.6%

O=S(=O)(NCCNc1nccc(-n2ccc3cccnc32)n1)c1ccccc1
inhibition [1]: 52.3%
inhibition [2]: 66.5%

Cc1ccc(C(=O)NCCCNc2nccc(-n3ccc4cccnc43)n2)cc1
inhibition [1]: 50%
inhibition [2]: 61.6%

O=S(=O)(NCCCNc1nccc(-n2ccc3cccnc32)n1)c1ccccc1
inhibition [1]: 81.4%
inhibition [2]: 95.5%
IC50 [3]: 0.75 µM

O=C(NCCNc1nccc(-n2ccc3cccnc32)n1)c1ccc(F)cc1
inhibition [1]: 56.8%
inhibition [2]: 70%

Cc1ccc(C(=O)NCCNc2nccc(-n3ccc4cccnc43)n2)cc1
inhibition [1]: 53.8%
inhibition [2]: 81.8%

COc1ccc(S(=O)(=O)NCCCNc2nccc(-n3ccc4cccnc43)n2)cc1
inhibition [1]: 82.1%
inhibition [2]: 94.5%
IC50 [3]: 0.79 µM

O=C(NCCCNc1nccc(-n2ccc3cccnc32)n1)c1c(F)cccc1F
inhibition [1]: 67.2%
inhibition [2]: 72.6%

COc1ccc(S(=O)(=O)NCCNc2nccc(-n3ccc4cccnc43)n2)cc1
inhibition [1]: 39.2%
inhibition [2]: 56.7%

O=S(=O)(NCCNc1nccc(-n2ccc3cccnc32)n1)c1ccc(Cl)cc1
inhibition [1]: 49.2%
inhibition [2]: 63.7%

O=C(Nc1ccc(Br)cc1)Nc1ccc(F)c(C(=O)c2c[nH]c3ncccc23)c1F
inhibition [1]: 80.1%
inhibition [2]: 92%

O=C(NCCNc1nccc(-n2ccc3cccnc32)n1)C1CCCCC1
inhibition [1]: 43.4%
inhibition [2]: 73.7%

O=C(NCCNc1nccc(-n2ccc3cccnc32)n1)c1ccc(C(F)(F)F)cc1
inhibition [1]: 12.1%
inhibition [2]: 32.9%

O=C(Nc1ccc(F)c(C(=O)c2c[nH]c3ncccc23)c1F)Nc1cccc2ccccc12
inhibition [1]: 68.9%
inhibition [2]: 85.6%

O=S(=O)(NCCNc1nccc(-n2ccc3cccnc32)n1)c1ccc(F)cc1
inhibition [1]: 55.9%
inhibition [2]: 89.5%
